In PubChem BioAssay AID463202 (Sanford-Burnham Center for Chemical Genomics, 2010):
Active and inactive are the calls of the source.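 The calls were made as follows: active = inhibition above 50% relative to controls in each of two repeat datasets, tested at 10 µM; inactive = the rest.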

Molecular target: Vasopressin V2 receptor (Homo sapiens) (UniProt P30518)
Test: vasopressin V2 receptor antagonists, SAR follow-up, selectivity assay for GPR35 antagonist project, imaging, beta-arrestin-GFP, U2OS, antagonist mode (AID 463202)
Details: U2OS AVPR2 beta-arrestin-GFP translocation imaging; at 10 µM; hits give high values
How it was run: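 Test system: U2OS cells expressing human vasopressin V2 receptor and GFP-β-arrestin; Dosing: single compound dose of 10 µM; Schedule: 15 min compound pre-incubation, then 40 min agonist exposure; Technique: imaged GFP-arrestin aggregate spots, wavelet-analysed; Read-out basis: percent activity from spot counts versus controls; Control set: vasopressin 0.01 µIU/mL as low, 10 mIU/mL as high control.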

Chain of Vasopressin V2 receptor (Homo sapiens) (P30518 whole entry, looked up): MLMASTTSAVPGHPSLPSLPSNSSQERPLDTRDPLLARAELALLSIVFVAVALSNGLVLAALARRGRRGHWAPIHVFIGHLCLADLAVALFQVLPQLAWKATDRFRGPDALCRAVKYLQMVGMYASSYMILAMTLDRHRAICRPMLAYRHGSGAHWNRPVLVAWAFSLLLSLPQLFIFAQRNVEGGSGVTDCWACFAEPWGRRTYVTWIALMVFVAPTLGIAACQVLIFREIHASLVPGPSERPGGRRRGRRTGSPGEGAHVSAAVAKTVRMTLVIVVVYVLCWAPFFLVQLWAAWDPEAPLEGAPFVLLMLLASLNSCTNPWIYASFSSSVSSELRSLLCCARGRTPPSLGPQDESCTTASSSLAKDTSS

SMILES | inhibition
O=C(CCCN1C(=O)S/C(=C\C=C\c2ccccc2)C1=O)Nc1ccc(C(=O)O)cc1 | 18.2% (inactive)
COc1cccc(/C=C2\SC(=S)N(CCCC(=O)Nc3ccc(C(=O)O)cc3)C2=O)c1 | -2.9% (inactive)
O=C(CCCN1C(=O)/C(=C\c2ccccc2)SC1=S)Nc1cccc(C(=O)O)c1 | 15.9% (inactive)
Cc1nc(N2CCC(C)CC2)c2c(C)c(C(=O)Nc3ccc4c(c3)OCCO4)sc2n1 | -5.7% (inactive)
CCOc1ccc(NC(=O)CSc2nc3ccsc3c(=O)n2Cc2ccc(C(=O)O)cc2)cc1 | 15.5% (inactive)
CC(/C=C1\SC(=S)N(CCCC(=O)Nc2ccc(C(=O)O)cc2)C1=O)=C\c1ccccc1 | 18.5% (inactive)
CC(C)(C)c1ccc(OCCC(=O)NCCc2ccc(S(N)(=O)=O)cc2)cc1 | 12.5% (inactive)
CCc1ccc(/C=C2\SC(=S)N(CCCC(=O)Nc3ccc(C(=O)O)cc3)C2=O)cc1 | -6.8% (inactive)
Cc1ccccc1N1CCN(c2ncnc3c2cnn3Cc2ccc(Cl)cc2)CC1 | 7.6% (inactive)
O=C(CCCN1C(=O)/C(=C/c2ccc3c(c2)OCO3)SC1=S)Nc1cccc(C(=O)O)c1 | 13.2% (inactive)
O=C(CCCN1C(=O)S/C(=C/C=C/c2ccccc2)C1=O)Nc1ccc(C(=O)O)cc1 | 8.9% (inactive)
O=C(Nc1ccc2nc(SCc3ccccc3)sc2c1)c1ccccc1C(=O)N1CCOCC1 | 3.3% (inactive)
O=C(CCCN1C(=O)/C(=C/c2ccccc2)SC1=S)Nc1ccc(C(=O)O)c(O)c1 | 51.3% (inactive)
CC(C)c1ccc(NC(=O)CSc2nc3ccsc3c(=O)n2Cc2ccc(C(=O)O)cc2)cc1 | 22.9% (inactive)
COc1ccc(/C=C2\SC(=S)N(CCCC(=O)Nc3ccc(O)cc3)C2=O)cc1 | 25.3% (inactive)
O=C(Nc1ccc2nc(SCc3ccc(Cl)cc3)sc2c1)c1ccccc1C(=O)N1CCOCC1 | -0.8% (inactive)
CC(/C=C1\SC(=S)N(CCCC(=O)Nc2ccc(C(=O)O)c(O)c2)C1=O)=C\c1ccccc1 | 30% (inactive)
Cc1ccc(/C=C2\SC(=S)N(CCCC(=O)Nc3ccc(O)cc3)C2=O)cc1 | 9.2% (inactive)
Cc1ccc(Cn2ncc3c(N4CCN(c5ccccc5C)CC4)ncnc32)cc1 | 36.9% (inactive)
O=C(CCCN1C(=O)/C(=C\c2ccccc2)SC1=S)Nc1ccc(C(=O)O)cc1 | 4.8% (inactive)
Cc1ccc(/C=C2\SC(=S)N(CCCC(=O)Nc3cccc(C(=O)O)c3)C2=O)cc1 | 8.2% (inactive)
COc1ccc(/C=C2/SC(=S)N(CCCC(=O)Nc3ccc(O)cc3)C2=O)cc1 | 1.8% (inactive)
COc1ccc(/C=C2\SC(=S)N(CCCC(=O)Nc3ccc(C(=O)O)c(O)c3)C2=O)cc1OC | 22.9% (inactive)
O=C(CCCN1C(=O)/C(=C/c2ccc3c(c2)OCO3)SC1=S)Nc1ccc(C(=O)O)c(O)c1 | 28.4% (inactive)
COc1ccc(/C=C2\SC(=S)N(CCCC(=O)Nc3cccc(C(=O)O)c3)C2=O)cc1OC | 27.3% (inactive)
CCOC(=O)c1ccc(NC(=O)CCCN2C(=O)/C(=C/c3ccc(C)cc3)SC2=S)cc1 | 28.8% (inactive)
O=C(CCCN1C(=O)/C(=C/c2ccc3c(c2)OCO3)SC1=S)Nc1ccc(C(=O)O)cc1 | -6.5% (inactive)
O=C(CCCN1C(=O)S/C(=C/c2ccccc2)C1=S)Nc1ccc(C(=O)O)cc1 | 0.7% (inactive)
Clc1ccc(Cn2ncc3c(N4CCN(c5ccccc5)CC4)ncnc32)cc1 | 3.4% (inactive)
Cc1c(C(=O)Nc2ccc3c(c2)OCCO3)sc2ncnc(N3CCC(C)CC3)c12 | -3.7% (inactive)
